Active and inactive are the calls of the source. No cut-off for these calls is given here.
The molecules below were run against T1, Urea transporter 1 (Homo sapiens, UniProt Q13336) (assay: Inhibition of urea transporter B in human erythrocytes incubated for 6 mins by spectrophotometric analysis based erythrocyte lysis assay).
T1 sequence (Q13336 whole entry): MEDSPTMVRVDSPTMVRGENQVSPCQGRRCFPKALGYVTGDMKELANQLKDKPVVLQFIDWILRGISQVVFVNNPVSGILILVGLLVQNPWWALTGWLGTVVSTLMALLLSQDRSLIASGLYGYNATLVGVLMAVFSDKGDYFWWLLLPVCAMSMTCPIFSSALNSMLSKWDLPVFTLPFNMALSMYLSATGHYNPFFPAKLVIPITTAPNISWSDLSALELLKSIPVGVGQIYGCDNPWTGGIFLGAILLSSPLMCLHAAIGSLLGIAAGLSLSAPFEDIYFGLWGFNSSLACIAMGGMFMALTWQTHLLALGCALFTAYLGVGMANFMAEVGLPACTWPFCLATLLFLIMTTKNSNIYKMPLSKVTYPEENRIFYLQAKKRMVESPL
Assay type: cell-based

| IC50 [µM] | Compound |
| --- | --- |
| 1.72 | CC(=O)c1sc2nc3ccc(C)cc3cc2c1N |

The molecules below were run on Rattus norvegicus (assay: Diuretic activity in Sprague-Dawley rat assessed as increase in urine output at 100 mg/kg, sc measured after 10 hrs).
Assay type: functional, organism-based
In short: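 SD rats housed in metabolic cages received a subcutaneous injection of 100 mg/kg in 40% 2-hydroxypropyl-β-cyclodextrin, with the vehicle alone as control. Urine output was collected for 10 h after dosing. n=5, mean + SD.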

| Compound | Activity |
| --- | --- |
| COC(=O)c1sc2nc(C)c(N)cc2c1N | Active |

The molecules below were run against T2, Urea transporter 1 (Rattus norvegicus, UniProt P97689) (assay: Inhibition of urea transporter B in Sprague-Dawley rat erythrocytes incubated for 6 mins by spectrophotometric analysis based erythrocyte lysis assay).
T2 sequence (P97689 whole entry): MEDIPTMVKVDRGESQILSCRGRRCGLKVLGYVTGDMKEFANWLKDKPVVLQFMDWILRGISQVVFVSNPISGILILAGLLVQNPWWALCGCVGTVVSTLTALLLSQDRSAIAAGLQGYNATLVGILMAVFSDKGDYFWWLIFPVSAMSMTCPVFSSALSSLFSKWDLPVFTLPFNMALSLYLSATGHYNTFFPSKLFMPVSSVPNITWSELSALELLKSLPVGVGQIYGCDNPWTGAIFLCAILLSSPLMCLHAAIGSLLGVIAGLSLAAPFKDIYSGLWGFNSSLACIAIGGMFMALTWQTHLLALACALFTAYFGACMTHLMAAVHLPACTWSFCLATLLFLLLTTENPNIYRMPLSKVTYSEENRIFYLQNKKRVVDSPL
Assay type: cell-based
In short: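 Blood came from 8-week-old male SD rats. Erythrocytes were held at 2% hematocrit in hyperosmolar PBS with 1.25 M urea and 5 mM glucose for 2 h at ambient temperature. Compound in DMSO was added for 6 min, then the cells were diluted 1:10 into isotonic PBS. Lysis was read as A710 within 5 min and normalised to same-plate no-lysis (isotonic PBS) and full-lysis (water) controls.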

| IC50 [µM] | Compound |
| --- | --- |
| 1.63 | COc1ccc2nc3sc(C(C)=O)c(N)c3cc2c1 |
| 0.71 | CCc1cc2c(N)c(C(=O)OC)sc2nc1C |
| 0.61 | COC(=O)c1sc2nc3c(C)cc(C)cc3cc2c1N |
| 6.42 | COC(=O)c1sc2nc(C)c(NS(C)(=O)=O)cc2c1N |
| 0.22 | COC(=O)c1sc2nc3ccccc3cc2c1N |
| 3.51 | CC(=O)c1sc2nc3ccc(C)cc3cc2c1N |
| 2.54 | COC(=O)c1sc2nc(C)cc(C)c2c1N |
| 0.54 | COC(=O)c1sc2nc(C)c(N)cc2c1N |
| 6.12 | COC(=O)c1sc2nc(C)cc(C(F)(F)F)c2c1N |
| > 10 | CNC(=O)c1cc2c(N)c(C(=O)OC)sc2nc1C |
| 3.29 | COC(=O)c1sc2nc(C)c(-c3ccccc3)cc2c1N |
| > 10 | COC(=O)c1sc2nc(C)c([N+](=O)[O-])cc2c1N |
| 0.91 | COC(=O)c1sc2nc(C)c(C(C)=O)cc2c1N |
| > 10 | COC(=O)CNC(=O)c1sc2nc3ccc(OC)cc3cc2c1N |
| 1.3 | COC(=O)c1sc2nc(C)ccc2c1N |
| > 10 | CCOC(=O)c1sc2nc3ccc(OC)cc3cc2c1N |
| > 10 | CCNC(=O)c1cc2c(N)c(C(=O)OC)sc2nc1C |
| > 10 | CNC(=O)c1sc2nc3ccc(OC)cc3cc2c1N |

| IC50 [µM] | Compound |
| --- | --- |
| > 10 | COc1ccc2nc3sc(S(=O)(=O)N(C)C)c(N)c3cc2c1 |
| 0.16 | COC(=O)c1sc2nc3ccc(F)cc3cc2c1N |
| > 10 | COc1ccc2nc3sc(C(=O)O)c(N)c3cc2c1 |
| 3.36 | COC(=O)c1sc2nc(-c3ccccc3)ccc2c1N |
| > 10 | COc1ccc2nc3sc(C(=O)N4CCOCC4)c(N)c3cc2c1 |
| 3.47 | COC(=O)c1sc2nc(C)c(NC(C)=O)cc2c1N |
| > 10 | COC(=O)CC(=O)c1sc2nc3ccc(OC)cc3cc2c1N |
| > 10 | COC(=O)c1sc2nc(C)c(C(=O)N3CCOCC3)cc2c1N |
| 0.23 | COC(=O)c1sc2nc3ccc(C)cc3cc2c1N |
| > 10 | COc1ccc2nc3sc(C(N)=O)c(N)c3cc2c1 |
| > 10 | CCOC(=O)c1cnc2sc(C(=O)OC)c(N)c2c1 |
| > 10 | COC(=O)c1sc2nc(C(=O)N3CCOCC3)ccc2c1N |
| 5.46 | COC(=O)c1sc2nc(C)c(OC)cc2c1N |
| 0.27 | COC(=O)c1sc2nc3ccc(Br)cc3cc2c1N |
| > 10 | COC(=O)c1sc2nc(C)c(F)cc2c1N |
| 3.75 | COC(=O)c1sc2nc(C)c(N(C)C)cc2c1N |
| 0.22 | COC(=O)c1sc2nc3ccc(OC)cc3cc2c1N |
| 8.47 | COC(=O)c1sc2nc(C)c(Br)cc2c1N |

Reference: ChEMBL document CHEMBL4346698, “Discovery and optimization of thienopyridine derivatives as novel urea transporter inhibitors” (Eur J Med Chem, 2019)
